Here are results for 21 compounds from ChEMBL document CHEMBL1287772, “Synthesis and structure-activity relationship of tetrahydropyrazolopyrimidine derivatives--a novel structural class of potent calcium-sensing receptor antagonists” (Bioorg Med Chem, 2010).

Data set [1] addresses T1, Extracellular calcium-sensing receptor (Homo sapiens, UniProt P41180).
T1 sequence (P41180 whole entry): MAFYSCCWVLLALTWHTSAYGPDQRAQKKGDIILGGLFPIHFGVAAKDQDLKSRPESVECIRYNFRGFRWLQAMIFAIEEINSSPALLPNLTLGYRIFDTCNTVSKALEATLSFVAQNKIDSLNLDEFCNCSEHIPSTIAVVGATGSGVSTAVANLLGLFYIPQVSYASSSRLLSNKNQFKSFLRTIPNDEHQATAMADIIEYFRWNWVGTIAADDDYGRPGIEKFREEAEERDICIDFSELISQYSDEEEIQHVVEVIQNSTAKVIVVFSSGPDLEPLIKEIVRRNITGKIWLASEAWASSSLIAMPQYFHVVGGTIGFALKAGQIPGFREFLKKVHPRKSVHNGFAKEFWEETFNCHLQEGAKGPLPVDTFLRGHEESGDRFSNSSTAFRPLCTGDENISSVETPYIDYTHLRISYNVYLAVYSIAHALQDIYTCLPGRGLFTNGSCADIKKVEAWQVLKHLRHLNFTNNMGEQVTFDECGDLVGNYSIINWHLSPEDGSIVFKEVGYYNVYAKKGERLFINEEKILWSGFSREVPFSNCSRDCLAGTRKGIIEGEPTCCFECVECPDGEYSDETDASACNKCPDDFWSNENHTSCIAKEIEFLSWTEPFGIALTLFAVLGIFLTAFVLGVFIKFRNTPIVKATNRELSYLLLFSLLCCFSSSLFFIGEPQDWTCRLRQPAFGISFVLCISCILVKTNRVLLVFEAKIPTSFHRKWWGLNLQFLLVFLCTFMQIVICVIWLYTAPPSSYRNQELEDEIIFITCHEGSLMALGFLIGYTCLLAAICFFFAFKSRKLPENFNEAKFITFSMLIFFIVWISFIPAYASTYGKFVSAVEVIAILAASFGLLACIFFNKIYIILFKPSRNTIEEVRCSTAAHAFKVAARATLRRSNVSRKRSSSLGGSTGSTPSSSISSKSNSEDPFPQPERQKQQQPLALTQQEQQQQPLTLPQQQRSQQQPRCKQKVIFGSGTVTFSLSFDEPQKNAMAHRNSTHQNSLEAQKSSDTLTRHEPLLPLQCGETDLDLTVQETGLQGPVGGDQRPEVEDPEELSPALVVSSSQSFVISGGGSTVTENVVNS
As to the kind of experiment: Antagonist activity at CaSR expressed in CHO cells assessed as [35S]-GTPgammaS binding by scintillation counting. The data set is classed as functional, cell-based. For orientation: GTPγS resists hydrolysis and so accumulates on activated G proteins.

Data set [2] in a line: Cmax in Crl:CD(SD) rat at 10 mg/kg, po administered with 0.5% methylcellulose suspension. The data set is classed as ADME, organism-based. The arrangement: dose 10 mg/kg, route oral. The following applies: in vivo. The gist of the method: (§1)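 Nonfasted male rats, 8 weeks old, n = 3, single oral dose 10 mg/kg. Blood sampled at 0.25, 0.5, 1, 2, 4, 8 and 24 h and spun to plasma. Plasma deproteinized with acetonitrile, supernatant diluted in 0.01 mol/L ammonium acetate, re-centrifuged, assayed by HPLC. Mean ± SD reported.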

Data set [3] can be described thus: Cmax in Crl:CD(SD) rat at 10 mg/kg, po administered with solubilized reagent. The data set is classed as ADME, organism-based. The arrangement: dose 10 mg/kg, route oral. Particulars: in vivo. Put shortly: as §1
The nature of data set [4]: AUC in Crl:CD(SD) rat at 10 mg/kg, po administered with solubilized reagent. The data set is classed as ADME, organism-based. The arrangement: dose 10 mg/kg, route oral. The following applies: plasma. The gist of the method: as §1
The nature of data set [5]: Tmax in Crl:CD(SD) rat at 10 mg/kg, po administered with solubilized reagent. The arrangement: dose 10 mg/kg, route oral. Particulars: in vivo. The data set is classed as ADME, organism-based. The gist of the method:
as §1

Data set [6] in a line: Mean residence time in Crl:CD(SD) rat at 10 mg/kg, po administered with solubilized reagent. Particulars: in vivo. The arrangement: dose 10 mg/kg, route oral. The data set is classed as ADME, organism-based. The gist of the method: as §1
The nature of data set [7]: Tmax in Crl:CD(SD) rat at 10 mg/kg, po administered with 0.5% methylcellulose suspension. The data set is classed as ADME, organism-based. The arrangement: dose 10 mg/kg, route oral. Particulars: in vivo. Put shortly:
as §1

The nature of data set [8]: Mean residence time in Crl:CD(SD) rat at 10 mg/kg, po administered with 0.5% methylcellulose suspension. The data set is classed as ADME, organism-based. The arrangement: dose 10 mg/kg, route oral. The following applies: in vivo. Put shortly:
as §1

Data set [9] is described as follows: AUC in Crl:CD(SD) rat at 10 mg/kg, po administered with 0.5% methylcellulose suspension. The data set is classed as ADME, organism-based. The arrangement: dose 10 mg/kg, route oral. Particulars: in vivo. Put shortly: as §1

A word on the IC50: it is the point on the concentration scale where inhibition reaches its midpoint. In general, Cmax refers to the maximum level reached in the sampled fluid or tissue. A word on the AUC: it is concentration integrated over time. One may read the Tmax as the time at which the peak concentration occurs. As usually defined, the MRT is the average time that molecules of a dose stay in the body.

SMILES strings stand for the structures.

On to `O=C(NC12CC3CC(CC(C3)C1)C2)c1cnn2c1N[C@H](c1cccc(Cl)c1)C[C@@H]2C(F)(F)F`, for which the concentration for half-maximal inhibition (IC50) in [1] was found to be 320 nM. On the same count and under the same terms, the value for `O=C(NC12CC3CC(CC(C3)C1)C2)c1cnn2c1N[C@H](c1ccccc1)C[C@@H]2c1ccccc1` was 700 nM. As to `CC1(C)C[C@@H](c2ccccc2)Nc2c(C(=O)NC34CC5CC(CC(C5)C3)C4)cnn21`, the values for the maximum concentration (Cmax) in [2] and in data set [3] were 64 ng/mL and 237 ng/mL, respectively. Also, the AUC in data set [4] turned out to be 1270 ng·h/mL; in data set [9], 591 ng·h/mL. The values for the time to peak (Tmax) in [5] and in [7] were 0.67 h and 1.3 h, respectively. The MRT is 4.48 h in [6] and 4.65 h in data set [8]. Further, the IC50 in data set [1] stood at 10 nM. As to `CCc1ccc([C@@H]2C[C@H](C(F)(F)F)n3ncc(C(=O)NC45CC6CC(CC(C6)C4)C5)c3N2)cc1`, in [1], the IC50 is > 10000 nM.

Take `COc1ccc([C@@H]2C[C@H](C(F)(F)F)n3ncc(C(=O)NC45CC6CC(CC(C6)C4)C5)c3N2)cc1`: the IC50 in data set [1] was > 10000 nM. The same measure, in the same setting: the value for `CN1c2c(C(=O)NC34CC5CC(CC(C5)C3)C4)cnn2[C@@H](C(F)(F)F)C[C@H]1c1ccccc1` was > 10000 nM; that for `CC(C)(C)[C@@H]1C[C@H](C(F)(F)F)n2ncc(C(=O)NC34CC5CC(CC(C5)C3)C4)c2N1` was > 10000 nM. Regarding `O=C(NC12CC3CC(CC(C3)C1)C2)c1cnn2c1N[C@H](c1ccccc1)CC2`, the IC50 in data set [1] worked out at 5300 nM. On to `O=C(OC12CC3CC(CC(C3)C1)C2)c1cnn2c1N[C@H](c1ccccc1)C[C@@H]2C(F)(F)F`, for which the IC50 in [1] was determined as 97 nM.

Consider `C[C@@H]1C[C@H](c2ccccc2)n2ncc(C(=O)NC34CC5CC(CC(C5)C3)C4)c2N1`, for which the IC50 in data set [1] is > 10000 nM.

With `O=C(NC12CC3CC(CC(C3)C1)C2)c1cnn2c1N[C@H](c1ccccc1)C[C@@H]2C(F)(F)F`, the IC50 in data set [1] was found to be 40 nM.

In the case of `O=C(NC12CC3CC(CC(C3)C1)C2)c1cnn2c1N[C@H](c1ccco1)C[C@@H]2C(F)(F)F`, the IC50 in data set [1] amounted to 400 nM.

For the compound `FC(F)(F)[C@H]1C[C@@H](c2ccccc2)Nc2c(CNC34CC5CC(CC(C5)C3)C4)cnn21`, the IC50 in data set [1] is > 10000 nM. Same read-out and setting: the value for `O=C(Nc1cnn2c1N[C@H](c1ccccc1)C[C@@H]2C(F)(F)F)C12CC3CC(CC(C3)C1)C2` was > 10000 nM; that for `O=C(NC12CC3CC(CC(C3)C1)C2)c1cnn2c1N[C@H](c1cccnc1)C[C@@H]2C(F)(F)F` was > 10000 nM; that for `O=C(NC12CC3CC(CC(C3)C1)C2)c1cnn2c(C(F)(F)F)cc(-c3ccccc3)nc12` was > 10000 nM. `C[C@H]1C[C@@H](c2ccccc2)Nc2c(C(=O)NC34CC5CC(CC(C5)C3)C4)cnn21`: the IC50 in data set [1] came to 76 nM. Turning to `CC1(C)C=C(c2ccccc2)Nc2c(C(=O)NC34CC5CC(CC(C5)C3)C4)cnn21`, the IC50 in data set [1] amounted to 580 nM. The same measure, in the same setting: the value for `O=C(NC12CC3CC(CC(C3)C1)C2)c1cnn2c1N[C@H](c1ccc(Cl)cc1)C[C@@H]2C(F)(F)F` was > 10000 nM. Same read-out and setting: as for `O=C(NC12CC3CC(CC(C3)C1)C2)c1cnn2c1N[C@H](c1ccccc1Cl)C[C@@H]2C(F)(F)F`, the figure is 110 nM; as for `O=C(NC12CC3CC(CC(C3)C1)C2)c1cnn2c1NCC[C@@H]2C(F)(F)F`, > 10000 nM.
